From PubChem BioAssay
A selection: hits, their analogues and other compounds. The true share with any hit is near 1.6%.
SUMO1 PPI mod – modulators of SUMO1 protein-protein interactions, primary screen, biochemical, uHTS | Small ubiquitin-related modifier 1 (Homo sapiens), P63165 | SUMO1 binding to a labelled peptide, TR-FRET, 1 h | inhibition, % at 20 µM | 360,000 compounds, 0.33% hits | AID 602429, 2012; in the data active means inhibition above about 37%
Target sequence (P63165 whole entry, looked up): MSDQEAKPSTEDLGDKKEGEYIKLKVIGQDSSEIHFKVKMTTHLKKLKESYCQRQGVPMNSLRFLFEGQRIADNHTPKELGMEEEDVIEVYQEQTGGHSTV
Scp-1 inhibitor – Scp-1 phosphatase inhibitors, primary screen, biochemical, colorimetric, uHTS | Carboxy-terminal domain RNA polymerase II polypeptide A small phosphatase 1 (Homo … | Recombinant Scp1, phosphopeptide, malachite green phosphate absorbance | inhibition, % at 20 µM | 340,000 compounds, 0.88% hits;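 active means inhibition above about 50% at 20 µM, limit read from the data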;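 further: plate controls were DMSO wells with enzyme for no effect and wells lacking enzyme for full effect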
Target sequence (Q9GZU7 76-261 limits assumed): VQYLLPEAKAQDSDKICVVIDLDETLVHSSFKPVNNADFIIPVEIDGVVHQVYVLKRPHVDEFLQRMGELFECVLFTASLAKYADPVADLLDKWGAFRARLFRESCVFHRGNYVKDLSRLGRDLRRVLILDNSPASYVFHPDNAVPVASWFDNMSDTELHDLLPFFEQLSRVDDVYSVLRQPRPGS
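Test system: SCP-1 phosphatase catalytic domain, residues 76-261 | Compound dosing: One concentration, 20 µM, with 1.0% DMSO | Schedule: 45 min room-temperature reaction, 5 min colour, 30 min stabiliser | Detection: Absorbance at 630 nm | Read-out basis: % inhibition of SCP-1 phosphate liberation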
STEP block – STEP phosphatase inhibitors, primary screen, biochemical, fluorescence intensity, uHTS; Tyrosine-protein phosphatase non-receptor type 5 (Homo sapiens), P54829; AID 588621, 2011; inhibition, % at 20 µM; 360,000 compounds, 0.25% hits; recombinant STEP, OMFP fluorogenic substrate;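 active means inhibition at 20 µM, scaled per plate between control wells, above about 37%, limit read from the data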;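 further: 0% = DMSO with enzyme and substrate and 100% = substrate only without enzyme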
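Test system: STEP tyrosine phosphatase / Reagent: OMFP at 25 µM / Doses: 20 µM, 1% DMSO / Read-out: percent inhibition scaled to no-enzyme and uninhibited-enzyme controls, plate-pattern corrected / Detection: FITC-channel fluorescence of OMFP product / Medium: Bis-Tris buffer pH 6.0, 2.5 mM DTT, 0.005% Tween 20 / Schedule: 20 min at room temperature, dark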
LMPTP block – LMPTP phosphatase inhibitors, primary screen, biochemical, fluorescence intensity, uHTS | recombinant LMPTP-A, OMFP fluorogenic substrate | inhibition, % at 20 µM | 360,000 compounds, 0.22% hits | AID 651560, 2012;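 active means compounds that cut the enzyme signal by at least half of the control window in the single-dose screen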;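 further: plate controls were DMSO wells with enzyme plus substrate for no effect and substrate without enzyme for full effect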
Target sequence (P24666 whole entry, looked up): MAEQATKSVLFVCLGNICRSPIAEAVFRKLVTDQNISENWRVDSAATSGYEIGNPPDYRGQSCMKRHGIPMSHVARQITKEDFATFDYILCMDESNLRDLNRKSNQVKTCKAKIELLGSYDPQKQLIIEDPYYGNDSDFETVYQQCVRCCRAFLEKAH
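Assay system: LMPTP-A, protein tyrosine phosphatase of low molecular weight / Medium: pH 6.0 Bis-Tris buffer with DTT and Triton X-100 / Schedule: 50 min enzyme reaction at room temperature, protected from light / Measured by: endpoint fluorescence intensity from OMFP dephosphorylation / Read-out basis: % inhibition relative to no-enzyme and uninhibited control wells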
DNMT1 inh – human DNMT1 methyltransferase inhibitors, primary screen, biochemical, molecular beacon, fluorescence, HinP1I cleavage, uHTS; 360,000 compounds, 0.83% hits; inhibition (reported as % activation of signal), % at 10 µM; DNA (cytosine-5)-methyltransferase 1 (Homo sapiens), P26358; in the data active means inhibition above about 50%
F508del corr – F508del CFTR correction, initial screen, CFBE line, single point; CFBE cells, YFP halide quenching; stimulated with forskolin plus potentiator P3; % fluorescence drop versus neutral controls; activity (quench increase), % at 7.58 µM; 350,000 compounds, 0.36% hits; AID 720511, 2013;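 active means mean added fluorescence quench of at least 8% versus neutral control, with both replicates also reaching 8%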;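 further: cells transiently co-express mutant CFTR-F508del with the halide-sensitive YFP; corrector assay measuring rescue of mutant channel to the surface after 24 h compound exposure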
Starred values were filed as active, the others as inactive; / = no result given.

SMILES | SUMO1 PPI mod | Scp-1 inhibitor | STEP block | LMPTP block | DNMT1 inh | F508del corr
CCOC(=O)c1c(C)nc2sc3c(c2c1-c1ccc(OC)cc1)NC(c1ccccc1)NC3=O (stereo unspecified) | 47* | -3 | -1 | 1 | 0 | /
O=C(NCC[C@H]1CC[C@H](NC(=O)c2cnccn2)[C@@H](CO)O1)Nc1ccc(F)cc1 | / | / | / | / | / | 3
Cc1ccc(S(=O)(=O)N(Cc2cc3ccccc3[nH]c2=O)c2cccc(C)c2)cc1 | -9 | -2 | 2 | 1 | -4 | 14*
C#CCOCCOCCOCCNc1nc(N2CCN(C(=O)[C@H]([C@@H](C)CC)n3cc(CCC(=O)O)nn3)CC2)nc(N2CCN(C(=O)[C@H](CCCCN)n3cc(CCCC)nn3)CC2)n1 | 0 | 14 | 3 | -1 | 5 | 9.2*
CCOc1ccc(C(=O)NNC(=O)CCNC(=O)c2ccc(Br)cc2)cc1OC | -4 | -4 | 0 | -1 | 3 | 21*
NC1=NC(=O)/C(=C/c2ccc(-c3ccc(S(N)(=O)=O)cc3)o2)S1 | 88* | 6 | -2 | 4 | 9 | 1
CCc1ccccc1N(C)S(=O)(=O)c1ccc(-c2cc(C)no2)s1 | -10 | -16 | 3 | 3 | -3 | 8.2*
CCn1cc(C(=O)O)c(=O)c2cc(F)c(N3CCN(C(=S)NC(=O)c4ccccc4Cl)CC3)cc21 | 27 | -11 | 6 | 63* | 0 | 2
CCOc1ccccc1NC(=S)N(CCCN1CCOCC1)Cc1cn(C)c2ccccc12 | 4 | 1 | 5 | -1 | 0 | /
CC1(C)CC(N2CCOCC2)=CC(=[N+]2CCOCC2)C1 | 11 | 2 | -1 | -1 | 0 | 0
Cc1cccc(S(=O)(=O)N[C@H]2CC[C@@H](CCNC(=O)c3cnccn3)O[C@H]2CO)c1 | / | / | / | / | / | 0
CN(C)CC(=O)N[C@H]1CC[C@@H](CCn2cc(C3CC3)nn2)O[C@H]1CO | / | / | / | / | / | 1
O=C1CCN2C=Nc3cccc4ccc1c2c34 | 2 | -10 | -68 | -5 | 76* | /
O=C1C(SCCO)=C(SCCO)C(=O)c2ccccc21 | 35 | -6 | 24 | 22 | 81* | 10*
O=C(NNC(=O)c1ccccc1-c1ccccc1C(=O)O)c1ccccc1 | 0 | -4 | 4 | 0 | 3 | 2
COCc1cn(CC[C@@H]2CC[C@H](NC(=O)Nc3ccc4c(c3)OCO4)[C@H](CO)O2)nn1 | / | / | / | / | / | 0
O=C(CN(Cc1ccccc1)S(=O)(=O)c1ccc(F)cc1)NCc1cccnc1 | -5 | -8 | 0 | 0 | 0 | 9.0*
CCCNC(=O)Nc1ccc2c(c1)C(=O)N(C)C[C@@H](OC)[C@H](C)CN[C@@H](C)CO2 | / | / | / | / | / | 2
COc1ccc(S(=O)(=O)Nc2ccc3c(c2)C(=O)N([C@H](C)CO)C[C@@H](C)[C@H](CN(C)S(C)(=O)=O)OCCCC[C@@H](C)O3)cc1 | / | / | / | / | / | -3
C[C@H](CO)N1C[C@H](C)[C@H](CN(C)Cc2ccc(Cl)c(Cl)c2)Oc2ccc(NC(=O)CCCCCC(=O)Nc3ccccc3N)cc2CC1=O | / | / | / | / | / | 2
CC(Cc1c[nH]c2ccccc12)C(=O)O (stereo unspecified) | -2 | 66* | 5 | 0 | 73* | 2
C[C@H]1CN([C@@H](C)CO)C(=O)c2cccc(NS(=O)(=O)c3ccc(F)cc3)c2O[C@@H]1CN(C)C(=O)Nc1cccc2ccccc12 | / | / | / | / | / | 0
COc1ccc(-c2cc(=O)oc3cc(OCC(=O)Nc4ccccn4)ccc23)cc1 | 43* | -9 | 0 | 6 | -4 | -1
Cc1ccc(-c2ccc(/C=C3\C(=O)ON=C3c3ccccc3)o2)c([N+](=O)[O-])c1 | 34 | -1 | 2 | 0 | 54* | /
O=C(N/N=C/c1ccccc1O)c1ccc2c(c1)OCO2 | -7 | -15 | 2 | -2 | 0 | 5
CCOC(=O)C1CCN(C(=O)Nc2ccc3nc(-c4ccco4)c(-c4ccco4)nc3c2)CC1 | 106* | 67* | 68* | 80* | 113* | /
